Compound activity as filed in PubChem BioAssay.
An excerpt weighted towards active compounds, which were near 9.8% of everything screened.
Calpain2 inh = inhibitors of pig calpain II; purified calpain II, fluorogenic peptide substrate, 30 min; inhibition, % at 16 µM; 0.37% of 220,000 active; AID 1236;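 active means inhibition above about 50%, limit read from the data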
WT yeast gro inh = growth inhibition of WT yeast, mitochondrial fusion screen; mitochondrial fusion phenotypic screen, WT strain; inhibition, % at 10 µM; 2.1% of 190,000 active; AID 1362; in the data active means inhibition above about 58%; tested in S. cerevisiae
PMI act satM6P = activators of human phosphomannose isomerase at near-saturating mannose 6-phosphate. activation factor at 20 µM. coupled PMI enzyme assay, resazurin fluorescence, 20 min; active compounds read high; 1 = untreated enzyme, 0 = substrate-free blank. P34949. 0.34% of 190,000 active;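 active means activation factor of 2 or more at 20 µM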
Target sequence (P34949 whole entry, looked up): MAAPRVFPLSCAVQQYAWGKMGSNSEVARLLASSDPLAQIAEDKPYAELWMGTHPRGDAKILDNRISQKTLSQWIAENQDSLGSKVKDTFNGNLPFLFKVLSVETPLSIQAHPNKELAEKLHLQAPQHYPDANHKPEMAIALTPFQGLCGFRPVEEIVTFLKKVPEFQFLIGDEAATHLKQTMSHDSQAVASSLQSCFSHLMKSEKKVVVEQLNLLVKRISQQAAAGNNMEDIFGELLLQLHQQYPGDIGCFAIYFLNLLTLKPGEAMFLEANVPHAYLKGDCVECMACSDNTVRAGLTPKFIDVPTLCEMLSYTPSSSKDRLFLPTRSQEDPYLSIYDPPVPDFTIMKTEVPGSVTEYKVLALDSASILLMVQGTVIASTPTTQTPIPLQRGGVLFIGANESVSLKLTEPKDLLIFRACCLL
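Test system: Human PMI in coupled enzyme assay | Input: 15 ng/mL PMI | Medium: HEPES-buffered pH 7.4 with magnesium and detergent | Compound: One concentration, 20 µM, in 1% DMSO | Incubation: Enzyme reaction with compound 20 min at room temperature | Detection: Diaphorase-driven resazurin-to-resorufin fluorescence, excitation 544, emission 590 nm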
Lmaj promast = inhibitors of Leishmania major promastigote growth. inhibition, % at 10 µM. AID 1063. 9% of 200,000 active. Leishmania major promastigotes, resazurin fluorescence viability; in the data active means inhibition above about 50%;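 further: promastigotes grown with compound for 44 hours at 28 °C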
PMI activator = activators of human phosphomannose isomerase; P34949; purified human PMI, coupled resazurin fluorescence, 20 min; active compounds read high; 1 = vehicle control, 0 substrate-free wells; activation factor at 20 µM; 0.005% of 190,000 active;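 active means activation factor of 2 or more at 20 µM, relative to plate controls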
Rad51 HR inh = blocks human Rad51 in homologous recombination; 0.085% of 200,000 active; hRad51 DNA strand exchange, fluorescence dequenching; Q06609; inhibition, % at 10 µM;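 active means inhibition above 40% at the single screening dose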
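Material: hRad51 filaments on single-stranded DNA; Reagent: Donor/quencher-labelled 47-bp dsDNA substrate; Compound: 10 µM final, single point; Schedule: 37 °C 15-min filament assembly, 30-min compound preincubation, 15-min exchange; Technique: FRET fluorescence, excitation 485 nm, emission 520 nm; Benchmarks: control wells and blank wells on each plate.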
A number is an active result; – = inactive; · = no result given.

SMILES	Calpain2 inh	WT yeast gro inh	PMI act satM6P	Lmaj promast	PMI activator	Rad51 HR inh
Cc1sc2nc(COC(=O)c3cccc(S(=O)(=O)N(C)c4ccccc4)c3)[nH]c(=O)c2c1C	–	–	–	–	–	–
Cc1ccc(C(=O)Nc2ccccc2C(=O)N2CCCC2)cc1[N+](=O)[O-]	–	–	–	57.5	–	–
O=C(NCc1ccccc1Cl)c1cnccn1	–	75	–	–	–	–
CC(C)N1CCN(Cc2ccc(C#CCCO)cc2)CC1CCO (centres undefined)	–	–	–	–	–	–
CCN(Cc1cc2ccc(C)cc2[nH]c1=O)C(=O)c1ccncc1	–	60	–	–	–	–
CCN(CC)C(=O)CCNS(=O)(=O)c1ccc(C)cc1	–	–	–	–	–	–
CCN(Cc1ccccc1)C(=O)C1CCN(CC2CC=CCC2)CC1 (centres undefined)	–	–	–	98.4	–	–
Cn1c(SCC(=O)NNC(=O)Cc2ccccc2)nnc1-c1ccccc1	–	–	–	–	–	–
CCOc1ccccc1NC(=S)NCCc1ccccc1	–	74.2	–	–	–	–
CC(C)C(c1nnnn1C1CCCC1)N1c2ccccc2CC1C (centres undefined)	–	63.8	–	–	–	–
Cc1cc(C)c2[nH]c(=O)c(CN(Cc3cccs3)C(=S)NCC3CCCO3)cc2c1 (centres undefined)	–	–	–	53	–	·
COc1cc(OC)cc(-c2n[nH]c(=S)n2-c2ccc3c(c2)OCCO3)c1	–	–	–	71	–	–
c1csc(C(c2nnnn2C2CCCC2)N2CCOCC2)c1 (centres undefined)	–	–	–	–	–	–
CCOC(=O)N1CCN(c2cc(=O)n(-c3cccc(C)c3)c(=O)[nH]2)CC1	–	–	–	–	–	–
COc1cc(CNCc2c[nH]c3ccccc23)cc(OC)c1	–	–	–	–	–	–
COc1ccccc1CNc1ccc(N2CCCCC2)cc1	–	–	–	–	–	–
CC(/C=C/c1ccccc1)=N\NC(=O)c1cc(C)[nH]n1	–	–	–	–	–	–
OCCC1CN(Cc2cnc(-c3ccccc3)s2)CCN1C1CCCC1 (centres undefined)	–	–	–	79.9	–	–
CCOC(=O)c1cc(NC(=O)c2ccc(C)cc2)c(=O)oc1C(F)(F)F	–	–	2.6	–	–	·
Cc1cc(NC(=O)CCN2C(=O)/C(=C\c3ccccc3)SC2=S)no1	–	·	·	·	·	–
Cc1cc(C)c(-c2csc(NC(=O)c3cc([N+](=O)[O-])ccc3N3CCOCC3)n2)c(C)c1	–	–	–	79.3	–	–
COc1cc(C2NC(=O)NC(c3ccccc3)=C2C(C)=O)cc([N+](=O)[O-])c1O (centres undefined)	–	–	–	–	–	·
O=C(Cc1ccc(Cl)cc1)N/N=C/c1c(Cl)cccc1Cl	–	–	–	72.3	–	–
CC(=O)O/N=C/c1c(N2CCOCC2)n(C)c2ccccc12	–	–	–	99.3	–	–
COc1cccc(CNc2ccc(N3CCCCC3)cc2)c1OC	–	–	–	100	–	–
SMILES	Calpain2 inh	WT yeast gro inh	PMI act satM6P	Lmaj promast	PMI activator	Rad51 HR inh
Cc1cc(C)c2c(N)c3ccccc3nc2n1	–	–	–	101	–	–
CCC(SC1=NCCS1)C(=O)Nc1ccc(S(N)(=O)=O)cc1 (centres undefined)	–	–	–	–	–	–
Cc1cc2nc(-c3ccc(NC(=O)C(C)C)cc3)oc2cc1C	–	–	–	90	–	·
O=C(CSc1nnc(NC(=O)c2ccc(S(=O)(=O)N3CCOCC3)cc2)s1)Nc1ccccc1C(F)(F)F	–	–	–	92.3	–	–
CC(C)(C)c1ccc(S(=O)(=O)N2CCN(c3ncccn3)CC2)cc1	–	–	–	–	–	–
COc1cc(OC)c(/C=N/NC(=O)COc2cccc3cccnc23)c(OC)c1	–	·	·	·	·	–
CC(C)c1nc2oc3c(N(C)CCO)ncnc3c2c2c1CCC2	–	·	·	·	·	–
Cc1nnc(SCCN2CCOCC2)c2nn(-c3ccccc3F)c(C)c12	–	–	–	53	–	–
COc1ccc(/C=N/NC(=O)c2cccc(NC(=O)c3ccccc3Cl)c2)c(OC)c1	–	–	–	53	–	–
CC(C)c1ccc(/C=C(\c2nc3ccccc3[nH]2)S(=O)(=O)c2ccccc2)cc1	–	–	–	100.4	–	·
COc1ccc(NC(=O)CN2CCc3ccccc3C2)cc1S(=O)(=O)N1CCOCC1	–	–	–	70	–	–
O=C(NCC1CCCO1)C1CCCN1C(=O)Nc1ccc(Cl)cc1 (centres undefined)	–	–	–	–	–	–
COc1ccc(C2SCC(=O)N2c2nc3ccccc3s2)cc1 (centres undefined)	–	–	–	–	–	–
CCN(CC(=O)Nc1ccccc1OC)CC(=O)Nc1sccc1C#N	–	–	–	–	–	–
CCOC(=O)c1ccc(NC(=O)CN2C(=O)NC3(CCCCCC3)C2=O)cc1	–	–	–	91	–	–
COc1ccc(-c2noc(CSc3nc4ccccc4c(=O)n3-c3ccc(C)cc3)n2)cc1	–	–	–	–	–	–
CCN(CC)S(=O)(=O)c1cccc(NC(=O)COC(=O)/C=C/c2ccco2)c1	–	–	–	57	–	–
O=C(COc1ccccc1/C=C1/NC(=O)NC1=O)Nc1ccccc1	–	–	–	–	–	–
COc1cc(C2CC(=O)Nc3n[nH]c(-c4ccccc4)c32)cc(OC)c1OC (centres undefined)	–	·	·	·	·	–
CCc1nnc(NC(=O)c2ccncc2)s1	–	–	–	–	–	–
O=C(CCl)N1N=C(c2ccco2)CC1c1cccs1 (centres undefined)	–	–	–	90	–	–
Cc1nnc(SCC(=O)c2ccc(Cl)cc2)s1	–	–	–	–	–	41
CCN1CCCC1CNC(=O)c1ccc(N2CCCC2=O)cc1 (centres undefined)	–	–	–	–	–	–
COc1ccccc1C(=O)NC(=S)/C=C1/N(C)c2ccccc2C1(C)C	–	77.5	–	77.7	–	–
Cn1cc(CN2CCC(O)CC2)c(-c2ccc(Oc3ccccc3)cc2)n1	–	–	–	81	–	–
S=C(NCCc1ccccn1)Nc1ccccc1Cl	–	–	–	–	–	–
CC(NS(=O)(=O)c1ccc(Cl)cc1)C(=O)NCCC1=CCCCC1 (centres undefined)	–	–	–	–	–	·
O=C(CCl)Nc1ccc(N2CCCCCC2)cc1	–	–	–	99.3	–	·
